Source: ChEMBL document CHEMBL4004857, “Synthesis and biological evaluation of novel pyrazolic chalcone derivatives as novel hepatocellular carcinoma therapeutics” (Eur J Med Chem, 2017)
Calls of active or inactive are those of the source. No cut-off for these calls is given here.

Key:
[1] = species: Homo sapiens; test: Inhibition of tubulin polymerization (unknown origin)
[2] = test system: MCF7; test: Cytotoxicity against human MCF7 cells assessed as growth inhibition after 72 hrs by SRB assay; assay type: functional, cell-based; details: MCF7, 72 h
Method in brief: (§1)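 Cells seeded at 2000–3000 per well and grown 24 h at 37C, then treated in triplicate with compounds dissolved in DMSO over a 40–0.3 range for 72 h. Cells were fixed with 10% TCA for 1 h, stained with 0.4% SRB in 1% acetic acid, washed with 1% acetic acid and air-dried. Bound dye was solubilized in 10 mM Tris base and read at 515 nm. % inhibition and IC50 were calculated against DMSO-only controls.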

[3] = test system: Huh-7; test: Cytotoxicity against human HuH7 cells assessed as growth inhibition after 72 hrs by SRB assay; assay type: functional, cell-based; details: Huh-7, 72 h; method in brief: as §1
[4] = test system: HCT-116; test: Cytotoxicity against human HCT116 cells assessed as growth inhibition after 72 hrs by SRB assay; assay type: functional, cell-based; details: HCT-116, 72 h; method in brief: as §1
[5] = test system: MRC5; test: Cytotoxicity against human MRC5 cells assessed as growth inhibition after 72 hrs by SRB assay; assay type: cell-based; details: mrc5; method in brief: as §1
[6] = test system: SNU-475; test: Growth inhibition of human SNU475 cells at cytotoxic IC100 measured every 10 mins for first 24 hrs and every 30 mins for remaining 48 hrs by RT-CES analysis; assay type: functional, cell-based
[7] = test system: SNU-475; test: Induction of apoptosis in human SNU475 cells assessed as condensed nuclei at cytotoxic IC100 measured after 72 hrs by light microscopic method; assay type: functional, cell-based
[8] = test system: MCF-12A; test: Cytotoxicity against human MCF12A cells assessed as growth inhibition after 72 hrs by SRB assay; assay type: cell-based; method in brief: as §1
[9] = test system: HepG2; test: Cytotoxicity against human HepG2 cells assessed as growth inhibition after 72 hrs by SRB assay; assay type: functional, cell-based; details: HepG2, 72 h; method in brief: as §1
[10] = test system: HepG2; test: Growth inhibition of human HepG2 cells at cytotoxic IC100 measured every 10 mins for first 24 hrs and every 30 mins for remaining 48 hrs by RT-CES analysis; assay type: functional, cell-based
[11] = test system: SNU-475; test: Induction of apoptosis in human SNU475 cells assessed as condensed nuclei at cytotoxic IC100 measured after 48 hrs by DAPI/Annexin-V-Fluos staining based fluorescent microscopic method; assay type: functional, cell-based
Method in brief: (§2)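 Cells on coverslips were treated after 24 h in culture and stained 48 h later with Annexin-V-Fluos plus DAPI nuclear stain. Cells were then examined by fluorescence microscopy for Annexin V-positive cells with condensed nuclei.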

[12] = test system: Huh-7; test: Growth inhibition of human HuH7 cells at cytotoxic IC100 measured every 10 mins for first 24 hrs and every 30 mins for remaining 48 hrs by RT-CES analysis; assay type: functional, cell-based
[13] = test system: Mahlavu; test: Growth inhibition of human Mahlavu cells at cytotoxic IC100 measured every 10 mins for first 24 hrs and every 30 mins for remaining 48 hrs by RT-CES analysis; assay type: functional, cell-based
[14] = test system: SNU-475; test: Induction of apoptosis in human SNU475 cells assessed as PARP cleavage at cytotoxic IC100 measured after 24 hrs by Western blot method; assay type: functional, cell-based
[15] = test system: HepG2; test: Induction of apoptosis in human HepG2 cells assessed as condensed nuclei at cytotoxic IC100 measured after 48 hrs by DAPI/Annexin-V-Fluos staining based fluorescent microscopic method; assay type: functional, cell-based; method in brief: as §2
[16] = test system: SNU-475; test: Cytotoxicity against human SNU475 cells assessed as growth inhibition after 72 hrs by SRB assay; assay type: functional, cell-based; details: SNU-475, 72 h; method in brief: as §1
[17] = test system: Mahlavu; test: Cytotoxicity against human Mahlavu cells assessed as growth inhibition after 72 hrs by SRB assay; assay type: functional, cell-based; method in brief: as §1
[18] = test system: HepG2; test: Induction of apoptosis in human HepG2 cells assessed as condensed nuclei at cytotoxic IC100 measured after 72 hrs by light microscopic method; assay type: functional, cell-based
[19] = test system: HepG2; test: Induction of apoptosis in human HepG2 cells assessed as PARP cleavage at cytotoxic IC100 measured after 24 hrs by Western blot method; assay type: functional, cell-based

SMILES | inhibition [1] | IC50 [2] [µM] | IC50 [3] [µM] | IC50 [4] [µM] | other results
O=C(/C=C/c1cn(-c2ccccc2)nc1-c1cccnc1)c1ccccc1 | inactive | 4.1 | 2.3 | 2 | –
COc1ccc(C(=O)/C=C/c2cn(-c3ccccc3)nc2-c2ccsc2)cc1OC | inactive | 2.8 | 2.9 | 1.6 | –
O=C(/C=C/c1cn(-c2ccccc2)nc1-c1cccnc1)c1ccc2c(c1)OCO2 | inactive | 5.6 | 6.7 | 1.8 | –
COc1cc(OC)c(C(=O)/C=C/c2cn(-c3ccccc3)nc2-c2ccsc2)c(OC)c1 | inactive | 2.7 | 6.1 | 5.2 | –
COc1ccc(C(=O)/C=C/c2cn(-c3ccccc3)nc2-c2ccc3c(c2)OCO3)c(OC)c1OC | inactive | 7.4 | 10.8 | 3.2 | –
COc1ccc(C(=O)/C=C/c2cn(-c3ccccc3)nc2-c2ccc3c(c2)OCO3)c(OC)c1 | inactive | 14.5 | 19 | 8.6 | –
O=c1[nH]cc(F)c(=O)[nH]1 [FLUOROURACIL] | – | 1.4 | 21 | 18.4 | –
O=C(/C=C/c1cn(-c2ccccc2)nc1-c1ccncc1)c1ccc2c(c1)OCO2 | inactive | 0.8 | 0.4 | 5.3 | –
O=C(/C=C/c1cn(-c2ccccc2)nc1-c1ccncc1)c1cc[nH]c1 | inactive | 13.6 | 28.8 | 15.7 | –
COc1cc(C(=O)/C=C/c2cn(-c3ccccc3)nc2-c2ccc3c(c2)OCO3)cc(OC)c1OC | inactive | 10.9 | 11.7 | 8.3 | –
O=C(/C=C/c1cn(-c2ccccc2)nc1-c1ccc2c(c1)OCO2)c1ccccn1 | inactive | 4.1 | 3.4 | 6.7 | –
COc1cc(OC)c(C(=O)/C=C/c2cn(-c3ccccc3)nc2-c2ccncc2)c(OC)c1 | inactive | 1.6 | 2.6 | 0.6 | IC50 [5]: Non-Toxic; growth inhibition (GI) [6]: Active; Activity [7]: Active; IC50 [8]: 8.2 µM; IC50 [9]: 1.7 µM; growth inhibition (GI) [10]: Active; Activity [11]: Active; growth inhibition (GI) [12]: Active; growth inhibition (GI) [13]: Active; Activity [14]: Active; Activity [15]: Active; IC50 [16]: 1.4 µM; IC50 [17]: 1.1 µM; Activity [18]: Active; Activity [19]: Active
COc1ccc(C(=O)/C=C/c2cn(-c3ccccc3)nc2-c2ccncc2)cc1OC | inactive | 4.3 | 2 | 1.2 | –
O=C(/C=C/c1cn(-c2ccccc2)nc1-c1cccnc1)c1ccccn1 | inactive | 4.2 | 6.4 | 2.1 | –
COc1ccc(OC)c(C(=O)/C=C/c2cn(-c3ccccc3)nc2-c2ccc3c(c2)OCO3)c1 | inactive | 5.8 | 6.1 | 1.3 | –
COc1cc(OC)c(C(=O)/C=C/c2cn(-c3ccccc3)nc2-c2ccc3c(c2)OCO3)c(OC)c1 | inactive | 11.5 | 6.7 | 10.8 | –
O=C(/C=C/c1cn(-c2ccccc2)nc1-c1ccc2c(c1)OCO2)c1cccnc1 | inactive | 2.2 | 3.4 | 3.8 | –
O=C(/C=C/c1cn(-c2ccccc2)nc1-c1ccc2c(c1)OCO2)c1ccccc1 | inactive | 11.1 | 10.5 | 1.16 | –
O=C(/C=C/c1cn(-c2ccccc2)nc1-c1ccc2c(c1)OCO2)c1ccc2c(c1)OCO2 | inactive | 17.5 | 9.9 | 27.2 | –
COc1ccc(C(=O)/C=C/c2cn(-c3ccccc3)nc2-c2ccncc2)c(OC)c1OC | inactive | 3.3 | 3.7 | 1.3 | –
O=C(/C=C/c1cn(-c2ccccc2)nc1-c1ccsc1)c1ccc2c(c1)OCO2 | inactive | 5.3 | 22.6 | 12.2 | –
